Results taken from ChEMBL document CHEMBL3124820, “Design, synthesis and biological evaluation of hetero-aromatic moieties substituted pyrrole-2-carbonitrile derivatives as dipeptidyl peptidase IV inhibitors” (Eur J Med Chem, 2014).

Legend:
[1] = Cmax in Sprague-Dawley rat at 20 mg/kg, po; type: ADME, organism-based; design: dose 20 mg/kg, route oral; settings: in vivo
Procedure, shortened: (§1)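 Sprague-Dawley rats were dosed orally or intravenously, and blood was sampled after dosing. Plasma was separated by centrifugation and deproteinized with methanol containing an internal standard. The supernatant was diluted with methanol, centrifuged again and quantified by LC/MS/MS.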

[2] = Mean residence time in Sprague-Dawley rat at 5 mg/kg, iv; type: ADME, organism-based; design: dose 5 mg/kg, route intravenous; settings: in vivo; procedure, shortened: as §1
Mus musculus [3] = experiment: Antidiabetic activity in ICR mouse assessed as decrease in blood glucose AUC (0 to 120 mins) at 15 mg/kg administered for 30 mins prior to glucose challenge measured after 4 hrs by OGTT relative to vehicle-treated control; type: functional; design: scale not given: the % may be the effect or the level left
Procedure, shortened: (§2)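 ICR mice were fasted 16 h and given one dose in 0.5% methylcellulose vehicle (10 mL/kg). An oral glucose load of 2.5 g/kg followed; methods state 30 min after dosing, the figure legend 4 h.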

[4] = Tmax in Sprague-Dawley rat at 20 mg/kg, po; type: ADME, organism-based; design: dose 20 mg/kg, route oral; settings: in vivo; procedure, shortened: as §1
[5] = AUC (0 to t) in Sprague-Dawley rat at 5 mg/kg, iv; type: ADME, organism-based; design: dose 5 mg/kg, route intravenous; settings: plasma; procedure, shortened: as §1
Cytochrome P450 3A4 = Cytochrome P450 3A4 (Homo sapiens, UniProt P08684); experiment: Inhibition of CYP3A4 (unknown origin); type: ADME
Sequence of Cytochrome P450 3A4 (P08684 whole entry): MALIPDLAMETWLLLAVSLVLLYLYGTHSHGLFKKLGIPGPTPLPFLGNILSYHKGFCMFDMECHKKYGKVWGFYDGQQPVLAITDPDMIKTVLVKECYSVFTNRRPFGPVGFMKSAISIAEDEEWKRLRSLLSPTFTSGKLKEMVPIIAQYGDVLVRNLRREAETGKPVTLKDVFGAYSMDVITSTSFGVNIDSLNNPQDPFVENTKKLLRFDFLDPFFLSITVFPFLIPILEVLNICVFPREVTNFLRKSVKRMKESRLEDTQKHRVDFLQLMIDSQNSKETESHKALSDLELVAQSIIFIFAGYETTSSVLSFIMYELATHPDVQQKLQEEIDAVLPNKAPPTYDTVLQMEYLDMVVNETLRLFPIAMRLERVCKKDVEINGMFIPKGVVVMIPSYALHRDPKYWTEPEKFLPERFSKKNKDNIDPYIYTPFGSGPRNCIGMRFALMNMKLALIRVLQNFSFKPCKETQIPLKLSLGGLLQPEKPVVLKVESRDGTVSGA

[6] = AUC (0 to infinity) in Sprague-Dawley rat at 20 mg/kg, po; type: ADME, organism-based; design: time infinity, dose 20 mg/kg, route oral; settings: plasma; procedure, shortened: as §1
[7] = Tmax in Sprague-Dawley rat at 5 mg/kg, iv; type: ADME, organism-based; design: dose 5 mg/kg, route intravenous; settings: in vivo; procedure, shortened: as §1
[8] = Half life in Sprague-Dawley rat at 20 mg/kg, po; type: ADME, organism-based; design: dose 20 mg/kg, route oral; settings: in vivo; procedure, shortened: as §1
CYP2C9 = CYP2C9 (Homo sapiens, UniProt P11712); experiment: Inhibition of CYP2C9 (unknown origin) at 100 uM relative to control; type: ADME
Sequence of CYP2C9 (P11712 whole entry): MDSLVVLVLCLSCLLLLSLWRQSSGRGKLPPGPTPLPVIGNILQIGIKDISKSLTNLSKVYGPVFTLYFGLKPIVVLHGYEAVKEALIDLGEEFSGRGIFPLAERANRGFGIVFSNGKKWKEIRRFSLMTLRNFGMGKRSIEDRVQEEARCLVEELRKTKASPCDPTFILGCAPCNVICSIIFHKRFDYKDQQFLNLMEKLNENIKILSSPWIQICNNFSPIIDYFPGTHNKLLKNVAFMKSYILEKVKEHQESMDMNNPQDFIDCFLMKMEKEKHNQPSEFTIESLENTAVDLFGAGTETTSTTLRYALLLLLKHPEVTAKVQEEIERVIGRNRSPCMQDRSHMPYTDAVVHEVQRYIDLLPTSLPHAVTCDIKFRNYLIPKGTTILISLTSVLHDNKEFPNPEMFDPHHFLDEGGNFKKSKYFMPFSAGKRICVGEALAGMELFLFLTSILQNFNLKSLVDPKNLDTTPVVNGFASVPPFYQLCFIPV

Mus musculus [9] = experiment: Antidiabetic activity in ICR mouse assessed as decrease in blood glucose AUC (0 to 120 mins) administered for 30 mins prior to glucose challenge measured after 4 hrs by OGTT; type: functional, organism-based
Procedure, shortened: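 ICR mice fasted 16 h, then given a single dose of 15 or 50 mg/kg; vehicle 0.5% methylcellulose (10 mL/kg), LAF237 30 mg/kg as positive control. Oral glucose 2.5 g/kg given 30 min after dosing (legend says 4 h). Blood glucose read at 0, 15, 30, 60, 90, 120 min for AUC0–120. Mean ± SE, n = 10; Student's t-test.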

[10] = AUC (0 to infinity) in Sprague-Dawley rat at 5 mg/kg, iv; type: ADME, organism-based; design: time infinity, dose 5 mg/kg, route intravenous; settings: plasma; procedure, shortened: as §1
[11] = Oral bioavailability in Sprague-Dawley rat at 20 mg/kg; type: ADME, organism-based; settings: in vivo; procedure, shortened: as §1
[12] = Mean residence time in Sprague-Dawley rat at 20 mg/kg, po; type: ADME, organism-based; design: dose 20 mg/kg, route oral; settings: in vivo; procedure, shortened: as §1
[13] = Cmax in Sprague-Dawley rat at 5 mg/kg, iv; type: ADME, organism-based; design: dose 5 mg/kg, route intravenous; settings: in vivo; procedure, shortened: as §1
Mus musculus [14] = experiment: Antidiabetic activity in ICR mouse assessed as decrease in blood glucose AUC (0 to 120 mins) at 50 mg/kg administered for 30 mins prior to glucose challenge measured after 4 hrs by OGTT relative to vehicle-treated control; type: functional; design: scale not given: the % may be the effect or the level left; procedure, shortened: as §2
[15] = Half life in Sprague-Dawley rat at 5 mg/kg, iv; type: ADME, organism-based; design: dose 5 mg/kg, route intravenous; settings: in vivo; procedure, shortened: as §1
[16] = AUC (0 to t) in Sprague-Dawley rat at 20 mg/kg, po; type: ADME, organism-based; design: dose 20 mg/kg, route oral; settings: plasma; procedure, shortened: as §1
[17] = Apparent clearance in Sprague-Dawley rat at 5 mg/kg, iv; type: ADME, organism-based; design: dose 5 mg/kg, route intravenous; settings: in vivo, read-out: CL(app) (converted); procedure, shortened: as §1

## N#C[C@@H]1C[C@H](F)CN1C(=O)[C@@H](N)Cc1cc2c(cc1Br)OCO2
[1]
  Cmax: 2200 ng/mL
[2]
  MRT: 33 min
Mus musculus [3]
  Activity: 12.2%
[4]
  Tmax: 18 min
[5]
  AUC(0-t): 1920 ng·h/mL
Cytochrome P450 3A4
  IC50: 2.2 µM
[6]
  AUC(0-inf): 1580 ng·h/mL
[7]
  Tmax: 18 min
[8]
  half-life: 218 min
CYP2C9
  inhibition at 100 µM: -20.3%
Mus musculus [9]
  Activity: Dose-dependent effect
[10]
  AUC(0-inf): 1920 ng·h/mL
[11]
  bioavailability: 16.8%
[12]
  MRT: 189 min
[13]
  Cmax: 2030 ng/mL
Mus musculus [14]
  Activity: 23.6%
[15]
  half-life: 37.8 min
[16]
  AUC(0-t): 1290 ng·h/mL
[17]
  clearance: 43.5 mL/min/kg
